Experimental data: ChEMBL document CHEMBL4673386, “The Bicyclic Form of galacto-Noeurostegine Is a Potent Inhibitor of β-Galactocerebrosidase” (ACS Med Chem Lett, 2021)

Experiments:
[1] = Inhibition of Escherichia coli beta-galactosidase using […] as substrate preincubated for 30 mins followed by substrate addition by UV-vis spectrophotometry analysis
[2] = biological target: T1, Galactocerebrosidase (Mus musculus) (UniProt P54818); experiment: Stabilization of mouse N-terminal His6-tagged GALC expressed in HEK293T cells assessed as change in melting temperature at pH 6.6 by differential scanning fluorimetry; type: cell-based
T1 sequence (whole entry): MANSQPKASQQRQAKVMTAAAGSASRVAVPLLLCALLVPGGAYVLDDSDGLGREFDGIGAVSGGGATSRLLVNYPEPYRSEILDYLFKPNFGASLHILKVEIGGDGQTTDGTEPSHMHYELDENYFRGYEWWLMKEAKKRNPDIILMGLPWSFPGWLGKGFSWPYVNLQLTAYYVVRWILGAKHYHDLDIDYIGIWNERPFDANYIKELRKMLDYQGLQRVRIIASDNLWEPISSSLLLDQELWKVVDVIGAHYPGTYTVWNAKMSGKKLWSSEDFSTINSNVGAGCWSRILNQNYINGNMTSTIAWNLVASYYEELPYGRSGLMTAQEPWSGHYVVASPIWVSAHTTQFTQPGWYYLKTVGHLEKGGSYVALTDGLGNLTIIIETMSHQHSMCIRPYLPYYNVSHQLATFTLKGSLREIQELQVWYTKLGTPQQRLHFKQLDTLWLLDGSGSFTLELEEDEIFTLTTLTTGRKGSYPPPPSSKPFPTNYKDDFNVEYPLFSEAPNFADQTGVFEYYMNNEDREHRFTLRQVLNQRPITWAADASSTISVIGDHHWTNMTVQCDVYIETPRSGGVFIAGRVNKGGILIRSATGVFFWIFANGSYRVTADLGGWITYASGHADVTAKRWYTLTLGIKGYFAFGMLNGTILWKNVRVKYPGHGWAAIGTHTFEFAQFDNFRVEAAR
Procedure, shortened: (§1)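 GALC thermal melt curves recorded with and without ligand at 0.5 mM, at pH values from 4.6 to 7.4. Tm is read from each curve, and ΔTm is taken against GALC alone at the same pH. Runs were done in triplicate.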

[3] = biological target: T1, Galactocerebrosidase (Mus musculus); experiment: Stabilization of mouse N-terminal His6-tagged GALC expressed in HEK293T cells assessed as melting temperature at 0.5 mM at pH 4.6 by differential scanning fluorimetry (reference value: 62.2 degreeC); type: cell-based; procedure, shortened: as §1
[4] = biological target: T1, Galactocerebrosidase (Mus musculus); experiment: Stabilization of mouse N-terminal His6-tagged GALC expressed in HEK293T cells assessed as melting temperature at 0.5 mM at pH 7.4 by differential scanning fluorimetry (reference value: 53.4 degreeC); type: cell-based; procedure, shortened: as §1
[5] = biological target: T1, Galactocerebrosidase (Mus musculus); experiment: Stabilization of mouse N-terminal His6-tagged GALC expressed in HEK293T cells assessed as change in melting temperature at pH 4.6 by differential scanning fluorimetry; type: cell-based; procedure, shortened: as §1
[6] = biological target: T1, Galactocerebrosidase (Mus musculus); experiment: Stabilization of mouse N-terminal His6-tagged GALC expressed in HEK293T cells assessed as melting temperature at 0.5 mM at pH 5.6 by differential scanning fluorimetry (reference value: 62.8 degreeC); type: cell-based; procedure, shortened: as §1
Galactocerebrosidase = biological target: T2, Galactocerebrosidase (Mus musculus, UniProt P54818); experiment: Inhibition of mouse N-terminal His6-tagged GALC expressed in HEK293T cells using p-nitrophenyl-beta-D-galactopyranoside as substrate
T2 sequence (P54818 whole entry): T1 sequence (whole entry)

[7] = biological target: T1, Galactocerebrosidase (Mus musculus); experiment: Stabilization of mouse N-terminal His6-tagged GALC expressed in HEK293T cells assessed as change in melting temperature at pH 7.4 by differential scanning fluorimetry; type: cell-based; procedure, shortened: as §1
[8] = biological target: T1, Galactocerebrosidase (Mus musculus); experiment: Stabilization of mouse N-terminal His6-tagged GALC expressed in HEK293T cells assessed as change in melting temperature at pH 5.6 by differential scanning fluorimetry; type: cell-based; procedure, shortened: as §1
[9] = biological target: T1, Galactocerebrosidase (Mus musculus); experiment: Stabilization of mouse N-terminal His6-tagged GALC expressed in HEK293T cells assessed as melting temperature at 0.5 mM at pH 6.6 by differential scanning fluorimetry (reference value: 59.6 degreeC); type: cell-based; procedure, shortened: as §1
[10] = Inhibition of green coffee beans beta-galactosidase using […] as substrate preincubated for 30 mins followed by substrate addition by UV-vis spectrophotometry analysis; design: species or system Coffea arabica
[11] = Inhibition of Aspergillus oryzae beta-galactosidase using […] as substrate preincubated for 30 mins followed by substrate addition by UV-vis spectrophotometry analysis

SMILES | Ki [1] | ΔTm [2] | Tm [3] | Tm [4] | ΔTm [5] | Tm [6] | Ki (Galactocerebrosidase) | ΔTm [7] | ΔTm [8] | Tm [9] | Ki [10] | Ki [11]
OC[C@@H]1[C@H](O)[C@H](O)[C@]2(O)CC[C@H]1N2 | > 1000 µM | 5.4 °C | 68 °C | 54.8 °C | 5.8 °C | 68 °C | 7 µM | 1.4 °C | 5.2 °C | 65 °C | > 1000 µM | 0.031 µM
OC[C@@H]1[C@H](O)[C@H](O)[C@@H]2CC[C@H]1N2 | > 1000 µM | – | – | – | – | – | 2300 µM | – | – | – | > 1000 µM | 0.13 µM
